# From ChEMBL document CHEMBL1146601, “Antileishmanial ring-substituted ether phospholipids” (J Med Chem, 2003)
# Columns and labels:
# [1] = tested on: Leishmania donovani; experiment: In vitro anti-leishmanial activity against promastigote cultures of Leishmania donovani MON 703; type: functional, organism-based
# Procedure, shortened: (§1)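 Promastigotes (L. donovani MHOM/IN/80/DD8/LEM 703; L. infantum MHOM/TN/80/IPT1/LEM 235) grown in RPMI 1640 with 10% FCS, L-glutamine and antibiotics at 26 °C. Seeded at 5 × 10^5 cells/mL with 3-fold medium dilutions of a 9.625 mM DMSO solution, 72 h at 26 °C. MTT added for 3 h; SDS/2-propanol stop; A550 (ref 620 nm). IC50 by Hills method.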
# [2] = tested on: Leishmania infantum; experiment: In vitro anti-leishmanial activity against promastigote cultures of Leishmania infantum MON 235; type: functional, organism-based; procedure, shortened: as §1
IC50 [1] [µM],IC50 [2] [µM],SMILES
2.88,5.97,C[N+](C)(C)CCOP(=O)([O-])OCCCCCCCCCCCC1C2CC3CC(C2)CC1C3 (centres undefined)
> 100,> 100,C[N+]1(CCOP(=O)([O-])OCCOc2ccccc2)CCOCC1
23.7,23.3,CCCCCCCCCCCCCCC1CCC(OCCOP(=O)([O-])OCC[N+](C)(C)C)CC1 (centres undefined)
> 100,> 100,C[N+](C)(C)CCOP(=O)([O-])OCCOc1ccccc1
4.02,> 100,C[N+](C)(C)CCOP(=O)([O-])OCCCCCC1C2CC3CC(C2)CC1C3 (centres undefined)
> 100,> 100,C[N+]1(CCOP(=O)([O-])OCCOc2ccc3ccccc3c2)CCCCC1
> 100,> 100,C[N+]1(CCOP(=O)([O-])OCCCCCCOc2ccccc2)CCOCC1
23.7,22.6,CCCCCCCCCCCCCCCCOP(=O)([O-])OCC[N+](C)(C)C [MILTEFOSINE]
> 100,> 100,C[N+](C)(C)CCOP(=O)([O-])OCCCCCCOc1ccccc1
> 100,> 100,C[N+](C)(C)CCOP(=O)([O-])OCC12CC3CC(CC(C3)C1)C2
> 100,> 100,C[N+](C)(C)CCOP(=O)([O-])OCCOc1ccc2ccccc2c1

SMILES,IC50 [1] [µM],IC50 [2] [µM]
C[N+]1(CCOP(=O)([O-])Oc2ccc(C34CC5CC(CC(C5)C3)C4)cc2)CCOCC1,> 100,> 100
